From publication PMC5131535 (ACS chemical neuroscience, 2016)

Columns and labels:
[1] = tested on: L-type calcium channel; assay: Lead Profiling Screen; type: binding; conditions: significant interaction
[2] = target: Dopamine D2S receptor (Homo sapiens, UniProt P14416); assay: Lead Profiling Screen; type: binding; conditions: significant interaction
[3] = target: Sigma σ1 receptor (Homo sapiens, UniProt Q99720); assay: Lead Profiling Screen; type: binding; conditions: significant interaction
[4] = Protein binding in plasma; conditions: rat
[5] = Protein binding in plasma; conditions: mouse
[6] = Protein binding in plasma; conditions: human
[7] = target: Kir7.1 pore mutants (Homo sapiens, UniProt O60928, A161S); type: cell-based; conditions: 3 µM, -120 mV
Sequence of Kir7.1 pore mutants (Homo sapiens, UniProt O60928, A161S) (O60928 whole entry A161S): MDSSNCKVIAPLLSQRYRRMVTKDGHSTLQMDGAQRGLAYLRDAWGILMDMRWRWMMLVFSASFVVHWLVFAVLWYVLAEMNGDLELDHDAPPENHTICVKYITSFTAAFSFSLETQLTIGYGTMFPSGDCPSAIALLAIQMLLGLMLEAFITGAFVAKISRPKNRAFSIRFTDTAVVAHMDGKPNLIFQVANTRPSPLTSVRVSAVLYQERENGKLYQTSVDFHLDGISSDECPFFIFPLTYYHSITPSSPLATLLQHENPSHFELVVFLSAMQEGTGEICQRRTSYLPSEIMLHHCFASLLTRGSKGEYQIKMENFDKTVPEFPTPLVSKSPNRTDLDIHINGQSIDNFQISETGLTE
Summary of the method: (§1)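 Single pore-lining residues were mutated on a WT or M125R Kir7.1 background and expressed transiently with EGFP in HEK-293T cells. The whole-cell step-ramp protocol from a −75 mV holding potential was used, with test compound at 3 µM. Read-out was % inhibition of current at −120 mV, mean ± SEM, tested against the respective parent channel (P < 0.05).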

[8] = target: Kir7.1 pore mutants (Homo sapiens, UniProt O60928, I160M); type: cell-based; conditions: 3 µM, -120 mV
Sequence of Kir7.1 pore mutants (Homo sapiens, UniProt O60928, I160M) (O60928 whole entry I160M): as the sequence (O60928 whole entry A161S) above, with I160M, S161A counted along it
Summary of the method: as §1

[9] = target: Kir7.1 pore mutants (Homo sapiens, UniProt O60928, T153C); type: cell-based; conditions: 3 µM, -120 mV
Sequence of Kir7.1 pore mutants (Homo sapiens, UniProt O60928, T153C) (O60928 whole entry T153C): as the sequence (O60928 whole entry A161S) above, with T153C, S161A counted along it
Summary of the method: as §1

[10] = plasma

Sequence of Dopamine D2S receptor (P14416 1-414 isoform P14416-2): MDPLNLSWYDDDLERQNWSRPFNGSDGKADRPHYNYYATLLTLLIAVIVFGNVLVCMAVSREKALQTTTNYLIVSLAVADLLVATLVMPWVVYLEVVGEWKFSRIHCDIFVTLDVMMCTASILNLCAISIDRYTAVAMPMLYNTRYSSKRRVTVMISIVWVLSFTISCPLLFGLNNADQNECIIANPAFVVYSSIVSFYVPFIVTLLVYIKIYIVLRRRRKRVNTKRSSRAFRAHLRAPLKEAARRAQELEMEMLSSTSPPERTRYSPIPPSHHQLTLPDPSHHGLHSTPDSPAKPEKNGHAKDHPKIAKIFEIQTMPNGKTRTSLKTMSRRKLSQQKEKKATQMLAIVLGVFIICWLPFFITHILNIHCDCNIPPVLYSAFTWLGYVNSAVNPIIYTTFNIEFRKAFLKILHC
Sequence of Sigma σ1 receptor (Q99720 whole entry): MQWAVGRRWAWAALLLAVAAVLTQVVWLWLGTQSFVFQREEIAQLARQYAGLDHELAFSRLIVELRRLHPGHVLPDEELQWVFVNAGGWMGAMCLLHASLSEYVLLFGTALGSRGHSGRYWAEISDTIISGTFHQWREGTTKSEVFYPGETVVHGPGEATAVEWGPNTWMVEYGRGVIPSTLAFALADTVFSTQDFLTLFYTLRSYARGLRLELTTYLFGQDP

Compound | Radioligand displacement, L-type calcium channel [1] [%] | Radioligand displacement, Dopamine D2S receptor [2] [%] | Radioligand displacement, Sigma σ1 receptor [3] [%] | fraction unbound [4] | fraction unbound [5] | fraction unbound [6] | Effect of mutation A161S on Kir7.1 inhibition [7] | Effect of mutation I160M on Kir7.1 inhibition [8] | Effect of mutation T153C/WT on channel inhibition [9] | PPB (%Fu) Rat [10] [%]
CC(C)OC(=O)NC1CCN(Cc2cc(Cl)c3cccnc3c2O)CC1 [Compound 19, iso-Propyl (1-((5-chloro-8-hydroxyquinolin-7-yl)methyl)piperidin-4-yl)carbamate] | > 50 | > 50 | > 50 | 0.088 | 0.114 | 0.01 | – | – | – | –
Oc1c(CN2CCC(Cc3ccccc3)CC2)cc(Cl)c2cccnc12 [VU714] | – | – | – | – | – | – | no effect | no effect | increased channel inhibition | 1.8
